Test system: U2OS
Experiment: Multiplex assay against U2OS
Type: toxicity, cell-based
Details: human
In short: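 With compound added, live cells were imaged on a CQ1 microscope at 37°C and 5% CO2; staining with Hoechst33342, BioTracker Green Microtubule Cytoskeleton Dye, MitoTracker Red and Annexin V Alexa Fluor 680 had been done at seeding. The CellPathfinder machine-learning gating scheme split cells into Hoechst high-intensity objects or normal cells, normal cells into healthy, pyknosed or fragmented nuclei, and pyknosed cells into mitotic or apoptotic. The tubulin, mitochondrial-mass and membrane-permeability phenotypes are per cents of healthy-nucleus cells.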

[1] = 12 h, 1 µM, compound concentration 1 uM, replicate 1
[2] = 12 h, 1 µM, compound concentration 1 uM, replicate 2
[3] = 12 h, 10 µM, compound concentration 10 uM, replicate 1
[4] = 12 h, 10 µM, compound concentration 10 uM, replicate 2
[5] = 24 h, 1 µM, compound concentration 1 uM, replicate 1
[6] = 24 h, 1 µM, compound concentration 1 uM, replicate 2
[7] = 24 h, 10 µM, compound concentration 10 uM, replicate 1
[8] = 24 h, 10 µM, compound concentration 10 uM, replicate 2
[9] = 48 h, 1 µM, compound concentration 1 uM, replicate 1
[10] = 48 h, 1 µM, compound concentration 1 uM, replicate 2
[11] = 48 h, 10 µM, compound concentration 10 uM, replicate 1
[12] = 48 h, 10 µM, compound concentration 10 uM, replicate 2

## Cc1ccc2nc(NCCN)c3ncc(C)n3c2c1.O=C(O)C(F)(F)F.O=C(O)C(F)(F)F
[1]
  Population Apoptotic (%): 29%
  Population Fragmented Nuclei (%): 6%
  Population Healthy Nuclei (%): 83%
  Population Hoechst High Intensity Objects (%): 1%
  Population Membrane Permeable-Phenotype (%): 6%
  Population Mitochondria Different-Phenotype (%): 17%
  Population Mitotic Cells (%): 70%
  Population Normal (%): 98%
  Population Pyknosed Nuclei (%): 10%
  Population Tubulin-Different-Phenotype (%): 27%
  Total Cell Count: 235
[2]
  Population Apoptotic (%): 4%
  Population Fragmented Nuclei (%): 8%
  Population Healthy Nuclei (%): 75%
  Population Hoechst High Intensity Objects (%): 13%
  Population Mitotic Cells (%): 95%
  Population Normal (%): 86%
  Population Pyknosed Nuclei (%): 16%
  Population Tubulin-Different-Phenotype (%): 17%
  Total Cell Count: 151
[3]
  Population Apoptotic (%): 28%
  Population Fragmented Nuclei (%): 17%
  Population Healthy Nuclei (%): 65%
  Population Hoechst High Intensity Objects (%): 8%
  Population Membrane Permeable-Phenotype (%): 17%
  Population Mitochondria Different-Phenotype (%): 11%
  Population Mitotic Cells (%): 71%
  Population Normal (%): 91%
  Population Pyknosed Nuclei (%): 17%
  Population Tubulin-Different-Phenotype (%): 17%
  Total Cell Count: 132
[4]
  Population Apoptotic (%): 50%
  Population Fragmented Nuclei (%): 27%
  Population Healthy Nuclei (%): 53%
  Population Hoechst High Intensity Objects (%): 12%
  Population Membrane Permeable-Phenotype (%): 15%
  Population Mitochondria Different-Phenotype (%): 13%
  Population Mitotic Cells (%): 50%
  Population Normal (%): 87%
  Population Pyknosed Nuclei (%): 18%
  Population Tubulin-Different-Phenotype (%): 22%
  Total Cell Count: 123
[5]
  Population Apoptotic (%): 33%
  Population Fragmented Nuclei (%): 2%
  Population Healthy Nuclei (%): 93%
  Population Hoechst High Intensity Objects (%): 1%
  Population Membrane Permeable-Phenotype (%): 7%
  Population Mitochondria Different-Phenotype (%): 19%
  Population Mitotic Cells (%): 66%
  Population Normal (%): 98%
  Population Pyknosed Nuclei (%): 3%
  Population Tubulin-Different-Phenotype (%): 31%
  Total Cell Count: 309
[6]
  Population Apoptotic (%): 18%
  Population Fragmented Nuclei (%): 6%
  Population Healthy Nuclei (%): 84%
  Population Hoechst High Intensity Objects (%): 8%
  Population Mitochondria Different-Phenotype (%): 32%
  Population Mitotic Cells (%): 81%
  Population Normal (%): 91%
  Population Pyknosed Nuclei (%): 9%
  Population Tubulin-Different-Phenotype (%): 20%
  Total Cell Count: 192
[7]
  Population Apoptotic (%): 76%
  Population Fragmented Nuclei (%): 27%
  Population Healthy Nuclei (%): 30%
  Population Hoechst High Intensity Objects (%): 8%
  Population Membrane Permeable-Phenotype (%): 32%
  Population Mitochondria Different-Phenotype (%): 26%
  Population Mitotic Cells (%): 23%
  Population Normal (%): 91%
  Population Pyknosed Nuclei (%): 41%
  Population Tubulin-Different-Phenotype (%): 32%
  Total Cell Count: 123
[8]
  Population Apoptotic (%): 61%
  Population Fragmented Nuclei (%): 29%
  Population Healthy Nuclei (%): 36%
  Population Hoechst High Intensity Objects (%): 14%
  Population Membrane Permeable-Phenotype (%): 24%
  Population Mitochondria Different-Phenotype (%): 42%
  Population Mitotic Cells (%): 38%
  Population Normal (%): 85%
  Population Pyknosed Nuclei (%): 34%
  Population Tubulin-Different-Phenotype (%): 30%
  Total Cell Count: 106

## CN1C2CCC1CC(OC(c1ccc(F)cc1)c1ccc(F)cc1)C2.Cl (stereo not given)
[1]
  Population Apoptotic (%): 45%
  Population Fragmented Nuclei (%): 8%
  Population Healthy Nuclei (%): 80%
  Population Hoechst High Intensity Objects (%): 4%
  Population Membrane Permeable-Phenotype (%): 2%
  Population Mitochondria Different-Phenotype (%): 11%
  Population Mitotic Cells (%): 54%
  Population Normal (%): 95%
  Population Pyknosed Nuclei (%): 10%
  Total Cell Count: 223
[2]
  Population Apoptotic (%): 100%
  Population Fragmented Nuclei (%): 5%
  Population Healthy Nuclei (%): 92%
  Population Hoechst High Intensity Objects (%): 2%
  Population Membrane Permeable-Phenotype (%): 3%
  Population Mitochondria Different-Phenotype (%): 4%
  Population Mitotic Cells (%): 0%
  Population Normal (%): 97%
  Population Pyknosed Nuclei (%): 1%
  Population Tubulin-Different-Phenotype (%): 8%
  Total Cell Count: 69
[3]
  Population Apoptotic (%): 56%
  Population Fragmented Nuclei (%): 15%
  Population Healthy Nuclei (%): 68%
  Population Hoechst High Intensity Objects (%): 4%
  Population Membrane Permeable-Phenotype (%): 4%
  Population Mitochondria Different-Phenotype (%): 81%
  Population Mitotic Cells (%): 43%
  Population Normal (%): 95%
  Population Pyknosed Nuclei (%): 15%
  Population Tubulin-Different-Phenotype (%): 54%
  Total Cell Count: 151
[4]
  Population Apoptotic (%): 80%
  Population Fragmented Nuclei (%): 8%
  Population Healthy Nuclei (%): 78%
  Population Hoechst High Intensity Objects (%): 6%
  Population Membrane Permeable-Phenotype (%): 10%
  Population Mitochondria Different-Phenotype (%): 89%
  Population Mitotic Cells (%): 20%
  Population Normal (%): 93%
  Population Pyknosed Nuclei (%): 13%
  Population Tubulin-Different-Phenotype (%): 49%
  Total Cell Count: 78
[5]
  Population Apoptotic (%): 50%
  Population Fragmented Nuclei (%): 7%
  Population Healthy Nuclei (%): 84%
  Population Hoechst High Intensity Objects (%): 3%
  Population Membrane Permeable-Phenotype (%): 1%
  Population Mitochondria Different-Phenotype (%): 6%
  Population Mitotic Cells (%): 50%
  Population Normal (%): 96%
  Population Pyknosed Nuclei (%): 7%
  Population Tubulin-Different-Phenotype (%): 3%
  Total Cell Count: 305
[6]
  Population Apoptotic (%): 20%
  Population Fragmented Nuclei (%): 3%
  Population Healthy Nuclei (%): 90%
  Population Hoechst High Intensity Objects (%): 2%
  Population Membrane Permeable-Phenotype (%): 4%
  Population Mitochondria Different-Phenotype (%): 4%
  Population Mitotic Cells (%): 80%
  Population Normal (%): 97%
  Population Pyknosed Nuclei (%): 6%
  Population Tubulin-Different-Phenotype (%): 8%
  Total Cell Count: 82
[7]
  Population Apoptotic (%): 62%
  Population Fragmented Nuclei (%): 15%
  Population Healthy Nuclei (%): 65%
  Population Hoechst High Intensity Objects (%): 7%
  Population Membrane Permeable-Phenotype (%): 0%
  Population Mitochondria Different-Phenotype (%): 71%
  Population Mitotic Cells (%): 37%
  Population Normal (%): 92%
  Population Tubulin-Different-Phenotype (%): 30%
  Total Cell Count: 196
[8]
  Population Apoptotic (%): 80%
  Population Fragmented Nuclei (%): 16%
  Population Healthy Nuclei (%): 64%
  Population Hoechst High Intensity Objects (%): 3%
  Population Membrane Permeable-Phenotype (%): 6%
  Population Mitochondria Different-Phenotype (%): 78%
  Population Mitotic Cells (%): 20%
  Population Normal (%): 96%
  Population Pyknosed Nuclei (%): 19%
  Population Tubulin-Different-Phenotype (%): 25%
  Total Cell Count: 107
[9]
  Population Apoptotic (%): 33%
  Population Fragmented Nuclei (%): 6%
  Population Healthy Nuclei (%): 87%
  Population Hoechst High Intensity Objects (%): 1%
  Population Membrane Permeable-Phenotype (%): 2%
  Population Mitochondria Different-Phenotype (%): 6%
  Population Mitotic Cells (%): 66%
  Population Normal (%): 98%
  Population Pyknosed Nuclei (%): 6%
  Population Tubulin-Different-Phenotype (%): 5%
  Total Cell Count: 477
[10]
  Population Apoptotic (%): 0%
  Population Fragmented Nuclei (%): 1%
  Population Healthy Nuclei (%): 97%
  Population Hoechst High Intensity Objects (%): 2%
  Population Membrane Permeable-Phenotype (%): 5%
  Population Mitochondria Different-Phenotype (%): 16%
  Population Mitotic Cells (%): 100%
  Population Normal (%): 97%
  Population Pyknosed Nuclei (%): 0%
  Population Tubulin-Different-Phenotype (%): 7%
  Total Cell Count: 119
[11]
  Population Apoptotic (%): 64%
  Population Fragmented Nuclei (%): 20%
  Population Healthy Nuclei (%): 63%
  Population Hoechst High Intensity Objects (%): 5%
  Population Membrane Permeable-Phenotype (%): 1%
  Population Mitochondria Different-Phenotype (%): 44%
  Population Mitotic Cells (%): 35%
  Population Normal (%): 94%
  Population Pyknosed Nuclei (%): 15%
  Population Tubulin-Different-Phenotype (%): 17%
  Total Cell Count: 249
[12]
  Population Apoptotic (%): 77%
  Population Fragmented Nuclei (%): 16%
  Population Healthy Nuclei (%): 75%
  Population Hoechst High Intensity Objects (%): 6%
  Population Membrane Permeable-Phenotype (%): 18%
  Population Mitochondria Different-Phenotype (%): 56%
  Population Mitotic Cells (%): 22%
  Population Normal (%): 93%
  Population Pyknosed Nuclei (%): 7%
  Population Tubulin-Different-Phenotype (%): 27%
  Total Cell Count: 127

— ChEMBL document CHEMBL4689842, “EUbOPEN Chemogenomics Library wave 1” (2021)
